Data: ChEMBL document CHEMBL2407075, “Sulphonamido-quinoxalines: search for anticancer agent” (Eur J Med Chem, 2013)

tested on: MDA-MB-435; test: Growth inhibition of human MDA-MB-435 cells at 10 uM after 48 hrs by sulforhodamine B assay; assay type: functional; conditions: MDA-MB-435, 48 h, read-out: GI
How it was run: (§1)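 Single-dose screen at 10 µM across the NCI 60 panel. Cells in RPMI 1640 with 5% FBS and 2 mM L-glutamine, plated at 5000–40,000/well and preincubated 24 h at 37 °C, 5% CO2. Drug in DMSO, 48 h exposure. Fixed with TCA, stained with SRB, A515 read. Percent growth is taken relative to untreated control, and inhibition is 100 minus growth.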

Structure (SMILES) | inhibition of growth at 10 µM [%]
O=C(NS(=O)(=O)c1ccc2nc(-c3ccccc3)c(-c3ccccc3)nc2c1)c1ccccc1 | 12.9

tested on: not listed separately; test: Growth inhibition of human EKVX cells at 10 uM after 48 hrs by sulforhodamine B assay; assay type: functional; conditions: read-out: GI
How it was run: (§2)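 NCI-60 one-dose primary screen at a single 10 µM concentration. Cells in RPMI 1640 with 5% FBS, preincubated 24 h at 37 °C, 5% CO2. Drug exposure 48 h, then TCA fixation, SRB staining and absorbance at 515 nm. Percent growth calculated against time-zero and untreated control wells, then converted to percent growth inhibition.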

Structure (SMILES) | inhibition of growth at 10 µM [%]
O=C(NS(=O)(=O)c1ccc2nc(-c3ccccc3)c(-c3ccccc3)nc2c1)c1ccccc1 | 26.5

tested on: U-251; test: Growth inhibition of human U251 cells at 10 uM after 48 hrs by sulforhodamine B assay; assay type: functional; conditions: U-251, 48 h, read-out: GI; how it was run: as §1

Structure (SMILES) | inhibition of growth at 10 µM [%]
O=C(NS(=O)(=O)c1ccc2nc(-c3ccccc3)c(-c3ccccc3)nc2c1)c1ccccc1 | 21.6

tested on: NCI-H522; test: Growth inhibition of human NCI-H522 cells at 10 uM after 48 hrs by sulforhodamine B assay; assay type: functional; conditions: NCI-H522, 48 h, read-out: GI; how it was run: as §1

Structure (SMILES) | inhibition of growth at 10 µM [%]
O=C(NS(=O)(=O)c1ccc2nc(-c3ccccc3)c(-c3ccccc3)nc2c1)c1ccccc1 | 23.5

tested on: NCI-H322M; test: Growth inhibition of human NCI-H322M cells at 10 uM after 48 hrs by sulforhodamine B assay; assay type: functional; conditions: read-out: GI; how it was run: as §1

Structure (SMILES) | inhibition of growth at 10 µM [%]
O=C(NS(=O)(=O)c1ccc2nc(-c3ccccc3)c(-c3ccccc3)nc2c1)c1ccccc1 | 20.9

tested on: MOLT-4; test: Growth inhibition of human MOLT4 cells at 10 uM after 48 hrs by sulforhodamine B assay; assay type: functional; conditions: MOLT-4, 48 h, read-out: GI; how it was run: as §1

Structure (SMILES) | inhibition of growth at 10 µM [%]
O=C(NS(=O)(=O)c1ccc2nc(-c3ccccc3)c(-c3ccccc3)nc2c1)c1ccccc1 | 44.9

tested on: MDA-MB-468; test: Growth inhibition of human MDA-MB-468 cells at 10 uM after 48 hrs by sulforhodamine B assay; assay type: functional; conditions: MDA-MB-468, 48 h, read-out: GI; how it was run: as §1

Structure (SMILES) | inhibition of growth at 10 µM [%]
O=C(NS(=O)(=O)c1ccc2nc(-c3ccccc3)c(-c3ccccc3)nc2c1)c1ccccc1 | 40.2

tested on: SK-OV-3; test: Growth inhibition of human SKOV3 cells at 10 uM after 48 hrs by sulforhodamine B assay; assay type: functional; conditions: SK-OV-3, 48 h, read-out: GI; how it was run: as §1

Structure (SMILES) | inhibition of growth at 10 µM [%]
O=C(NS(=O)(=O)c1ccc2nc(-c3ccccc3)c(-c3ccccc3)nc2c1)c1ccccc1 | 12.8

tested on: not listed separately; test: Growth inhibition of human Hs 578T cells at 10 uM after 48 hrs by sulforhodamine B assay; assay type: functional; conditions: read-out: GI; how it was run: as §2

Structure (SMILES) | inhibition of growth at 10 µM [%]
O=C(NS(=O)(=O)c1ccc2nc(-c3ccccc3)c(-c3ccccc3)nc2c1)c1ccccc1 | 17

tested on: UACC-257; test: Growth inhibition of human UACC257 cells at 10 uM after 48 hrs by sulforhodamine B assay; assay type: functional; conditions: UACC-257, 48 h, read-out: GI; how it was run: as §1

Structure (SMILES) | inhibition of growth at 10 µM [%]
O=C(NS(=O)(=O)c1ccc2nc(-c3ccccc3)c(-c3ccccc3)nc2c1)c1ccccc1 | 15.2

tested on: NCI-H226; test: Growth inhibition of human NCI-H226 cells at 10 uM after 48 hrs by sulforhodamine B assay; assay type: functional; conditions: NCI-H226, 48 h, read-out: GI; how it was run: as §1

Structure (SMILES) | inhibition of growth at 10 µM [%]
O=C(NS(=O)(=O)c1ccc2nc(-c3ccccc3)c(-c3ccccc3)nc2c1)c1ccccc1 | 62

tested on: HCT-116; test: Growth inhibition of human HCT116 cells at 10 uM after 48 hrs by sulforhodamine B assay; assay type: functional; conditions: HCT-116, 48 h, read-out: GI; how it was run: as §2

Structure (SMILES) | inhibition of growth at 10 µM [%]
O=C(NS(=O)(=O)c1ccc2nc(-c3ccccc3)c(-c3ccccc3)nc2c1)c1ccccc1 | 36.7

tested on: K562; test: Growth inhibition of human K562 cells at 10 uM after 48 hrs by sulforhodamine B assay; assay type: functional; conditions: K562, 48 h, read-out: GI; how it was run: as §1

Structure (SMILES) | inhibition of growth at 10 µM [%]
O=C(NS(=O)(=O)c1ccc2nc(-c3ccccc3)c(-c3ccccc3)nc2c1)c1ccccc1 | 45.8

tested on: SK-MEL-28; test: Growth inhibition of human SK-MEL-28 cells at 10 uM after 48 hrs by sulforhodamine B assay; assay type: functional; conditions: SK-MEL-28, 48 h, read-out: GI; how it was run: as §1

Structure (SMILES) | inhibition of growth at 10 µM [%]
O=C(NS(=O)(=O)c1ccc2nc(-c3ccccc3)c(-c3ccccc3)nc2c1)c1ccccc1 | 7.63

tested on: M14; test: Growth inhibition of human M14 cells at 10 uM after 48 hrs by sulforhodamine B assay; assay type: functional; conditions: M14, 48 h, read-out: GI; how it was run: as §1

Structure (SMILES) | inhibition of growth at 10 µM [%]
O=C(NS(=O)(=O)c1ccc2nc(-c3ccccc3)c(-c3ccccc3)nc2c1)c1ccccc1 | 2.45

tested on: 786-0; test: Growth inhibition of human 786-0 cells at 10 uM after 48 hrs by sulforhodamine B assay; assay type: functional; conditions: 786-0, 48 h, read-out: GI
How it was run: (§3)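 Single-dose NCI-60 prescreen at 10 µM for 48 h at 37 °C and 5% CO2, using cells grown in RPMI 1640 with 5% FBS and 2 mM glutamine. Protein was measured by SRB after TCA fixation: 10% final for adherent lines, 16% for suspension lines. Absorbance was read at 515 nm. Percent growth inhibition was obtained by subtracting percent growth from 100.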

Structure (SMILES) | inhibition of growth at 10 µM [%]
O=C(NS(=O)(=O)c1ccc2nc(-c3ccccc3)c(-c3ccccc3)nc2c1)c1ccccc1 | 16.5

tested on: HL-60(TB); test: Growth inhibition of human HL-60(TB) cells at 10 uM after 48 hrs by sulforhodamine B assay; assay type: functional; conditions: HL-60, 48 h, read-out: GI
How it was run: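 Single-dose NCI-60 primary screen at 10 µM, 48 h exposure, SRB read-out. Growth percentage of treated versus untreated cells was recorded and given as percent inhibition by subtraction.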

Structure (SMILES) | inhibition of growth at 10 µM [%]
O=C(NS(=O)(=O)c1ccc2nc(-c3ccccc3)c(-c3ccccc3)nc2c1)c1ccccc1 | 49.4

tested on: SF-295; test: Growth inhibition of human SF295 cells at 10 uM after 48 hrs by sulforhodamine B assay; assay type: functional; conditions: SF-295, 48 h, read-out: GI; how it was run: as §1

Structure (SMILES) | inhibition of growth at 10 µM [%]
O=C(NS(=O)(=O)c1ccc2nc(-c3ccccc3)c(-c3ccccc3)nc2c1)c1ccccc1 | 21

tested on: IGROV-1; test: Growth inhibition of human IGROV1 cells at 10 uM after 48 hrs by sulforhodamine B assay; assay type: functional; conditions: IGROV-1, 48 h, read-out: GI; how it was run: as §1

Structure (SMILES) | inhibition of growth at 10 µM [%]
O=C(NS(=O)(=O)c1ccc2nc(-c3ccccc3)c(-c3ccccc3)nc2c1)c1ccccc1 | 16.5

tested on: SW-620; test: Growth inhibition of human SW620 cells at 10 uM after 48 hrs by sulforhodamine B assay; assay type: functional; conditions: SW-620, 48 h, read-out: GI; how it was run: as §1

Structure (SMILES) | inhibition of growth at 10 µM [%]
O=C(NS(=O)(=O)c1ccc2nc(-c3ccccc3)c(-c3ccccc3)nc2c1)c1ccccc1 | 17.4

tested on: SNB-75; test: Growth inhibition of human SNB75 cells at 10 uM after 48 hrs by sulforhodamine B assay; assay type: functional; conditions: SNB-75, 48 h, read-out: GI; how it was run: as §1

Structure (SMILES) | inhibition of growth at 10 µM [%]
O=C(NS(=O)(=O)c1ccc2nc(-c3ccccc3)c(-c3ccccc3)nc2c1)c1ccccc1 | 34.7

tested on: RXF 393; test: Growth inhibition of human RXF393 cells at 10 uM after 48 hrs by sulforhodamine B assay; assay type: functional; conditions: RXF 393, 48 h, read-out: GI; how it was run: as §1

Structure (SMILES) | inhibition of growth at 10 µM [%]
O=C(NS(=O)(=O)c1ccc2nc(-c3ccccc3)c(-c3ccccc3)nc2c1)c1ccccc1 | 39.1

tested on: COLO 205; test: Growth inhibition of human COLO205 cells at 10 uM after 48 hrs by sulforhodamine B assay; assay type: functional; conditions: COLO 205, 48 h, read-out: GI; how it was run: as §3

Structure (SMILES) | inhibition of growth at 10 µM [%]
O=C(NS(=O)(=O)c1ccc2nc(-c3ccccc3)c(-c3ccccc3)nc2c1)c1ccccc1 | 19.5

tested on: not listed separately; test: Oral bioavailability in human; assay type: ADME, organism-based; conditions: in silico prediction

Structure (SMILES) | bioavailability [%]
O=C(NS(=O)(=O)c1ccc2nc(-c3ccccc3)c(-c3ccccc3)nc2c1)c1ccccc1 | 100

tested on: A549; test: Growth inhibition of human A549/ATCC cells at 10 uM after 48 hrs by sulforhodamine B assay; assay type: functional; conditions: A549, 48 h, read-out: GI; how it was run: as §3

Structure (SMILES) | inhibition of growth at 10 µM [%]
O=C(NS(=O)(=O)c1ccc2nc(-c3ccccc3)c(-c3ccccc3)nc2c1)c1ccccc1 | 21.1

tested on: OVCAR-4; test: Growth inhibition of human OVCAR4 cells at 10 uM after 48 hrs by sulforhodamine B assay; assay type: functional; conditions: OVCAR-4, 48 h, read-out: GI; how it was run: as §1

Structure (SMILES) | inhibition of growth at 10 µM [%]
O=C(NS(=O)(=O)c1ccc2nc(-c3ccccc3)c(-c3ccccc3)nc2c1)c1ccccc1 | 16.5

tested on: TK-10; test: Growth inhibition of human TK10 cells at 10 uM after 48 hrs by sulforhodamine B assay; assay type: functional; conditions: TK-10, 48 h, read-out: GI; how it was run: as §1

Structure (SMILES) | inhibition of growth at 10 µM [%]
O=C(NS(=O)(=O)c1ccc2nc(-c3ccccc3)c(-c3ccccc3)nc2c1)c1ccccc1 | 2.54

tested on: SNB-19; test: Growth inhibition of human SNB19 cells at 10 uM after 48 hrs by sulforhodamine B assay; assay type: functional; conditions: SNB-19, 48 h, read-out: GI; how it was run: as §1

Structure (SMILES) | inhibition of growth at 10 µM [%]
O=C(NS(=O)(=O)c1ccc2nc(-c3ccccc3)c(-c3ccccc3)nc2c1)c1ccccc1 | 22

tested on: HOP-62; test: Growth inhibition of human HOP62 cells at 10 uM after 48 hrs by sulforhodamine B assay; assay type: functional; conditions: HOP-62, 48 h, read-out: GI; how it was run: as §2

Structure (SMILES) | inhibition of growth at 10 µM [%]
O=C(NS(=O)(=O)c1ccc2nc(-c3ccccc3)c(-c3ccccc3)nc2c1)c1ccccc1 | 2.87

tested on: DU-145; test: Growth inhibition of human DU145 cells at 10 uM after 48 hrs by sulforhodamine B assay; assay type: functional; conditions: DU-145, 48 h, read-out: GI; how it was run: as §3

Structure (SMILES) | inhibition of growth at 10 µM [%]
O=C(NS(=O)(=O)c1ccc2nc(-c3ccccc3)c(-c3ccccc3)nc2c1)c1ccccc1 | 6.85

tested on: OVCAR-8; test: Growth inhibition of human OVCAR8 cells at 10 uM after 48 hrs by sulforhodamine B assay; assay type: functional; conditions: OVCAR-8, 48 h, read-out: GI; how it was run: as §1

Structure (SMILES) | inhibition of growth at 10 µM [%]
O=C(NS(=O)(=O)c1ccc2nc(-c3ccccc3)c(-c3ccccc3)nc2c1)c1ccccc1 | 8.02

tested on: MDA-MB-231; test: Growth inhibition of human MDA-MB-231 cells at 10 uM after 48 hrs by sulforhodamine B assay; assay type: functional; conditions: MDA-MB-231, 48 h, read-out: GI; how it was run: as §1

Structure (SMILES) | inhibition of growth at 10 µM [%]
O=C(NS(=O)(=O)c1ccc2nc(-c3ccccc3)c(-c3ccccc3)nc2c1)c1ccccc1 | 28.5

tested on: BT-549; test: Growth inhibition of human BT549 cells at 10 uM after 48 hrs by sulforhodamine B assay; assay type: functional; conditions: BT-549, 48 h, read-out: GI; how it was run: as §3

Structure (SMILES) | inhibition of growth at 10 µM [%]
O=C(NS(=O)(=O)c1ccc2nc(-c3ccccc3)c(-c3ccccc3)nc2c1)c1ccccc1 | 7.67
